Test results published in ChEMBL document CHEMBL4706590, “Design and characterization of cereblon-mediated androgen receptor proteolysis-targeting chimeras” (Eur J Med Chem, 2020).

Columns and labels:
[1] = Metabolic stability in mouse liver microsomes assessed as compound remaining at 1 uM after 30 mins in presence of NADPH-regenerating system; format: ADME, Microsome; settings: read-out: Stabilty
How it was run: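 Mouse liver microsomes at 0.5 mg protein/mL in 100 mM PBS, pH 7.4. Reaction started with NADPH-regenerating solution (1.3 mM NADP+, 3.3 mM glucose-6-phosphate, 0.4 U/mL G6PDH, 3.3 mM MgCl2). Incubated 30 min at 37 °C, stopped with ice-cold acetonitrile, centrifuged. Percent remaining reported as mean ± SD, n = 3.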

[2] = target: T1, Protein cereblon/Androgen receptor (Homo sapiens, UniProt P10275+Q96SW2); experiment: Protac activity at CRBN/AR in human LNCaP cells assessed as AR degradation at 0.1 uM by western blotting analysis relative to control; format: cell-based
How it was run: (§1)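 LNCaP (IMDM) or 22RV1 (RPMI 1640) cells with 10% FBS at 37 °C, 5% CO2, treated with DMSO vehicle as control. Cells lysed in RIPA buffer (50 mM Tris-HCl pH 7.5, 150 mM NaCl, 1% Triton X-100, 0.1% SDS, 0.5% deoxycholate, protease inhibitors). Protein quantified by Bradford assay. Immunoblotted for AR with tubulin as loading control, HRP chemiluminescence detection.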

[3] = target: T1, Protein cereblon/Androgen receptor; experiment: Protac activity at CRBN/AR in human LNCaP cells assessed as AR degradation at 1 uM by Western blotting analysis relative to control; format: cell-based; how it was run: as §1
[4] = tested on: VCaP; experiment: Antiproliferative activity against human VCaP cells assessed as reduction in cell viability after 6 days by CellTiter-Glo assay; format: functional; settings: 144 h, time 6 day
How it was run: (§2)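 LNCaP seeded at 1.5 × 10³ and VCaP at 4 × 10³ cells per well in 96-well plates. Cells grown in IMDM with 10% FBS and antibiotic-antimycotic at 37 °C, 5% CO2, with DMSO as vehicle. IC50 from nonlinear regression of log(inhibitor) versus response.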

[5] = tested on: LNCaP; experiment: Antiproliferative activity against human LNCaP cells assessed as reduction in cell viability after 6 days by CellTiter-Glo assay; format: functional; settings: 144 h, time 6 day; how it was run: as §2
[6] = target: T1, Protein cereblon/Androgen receptor; experiment: Protac activity at CRBN/AR in human LNCaP cells assessed as AR degradation at 10 uM by Western blotting analysis relative to control; format: cell-based; how it was run: as §1
[7] = Tmax in ICR mouse at 5 mg/kg, ip by LC-MS/MS analysis; format: ADME, organism-based; settings: in vivo
How it was run: (§3)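 Male ICR mice, 7 weeks old. Single dose of 5 mg/kg IV or IP in 5% DMSO, 52% PEG400, 3% Tween 80 in water, or 30 mg/kg PO in 20% PEG400 and 3% Tween 80 in water. Retro-orbital blood sampled over time. Plasma protein-precipitated with acetonitrile (1:10) and analysed by LC-MS/MS. Parameters from noncompartmental analysis of mean data, n = 3.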

[8] = AUCt in ICR mouse at 5 mg/kg, iv by LC-MS/MS analysis; format: ADME, organism-based; parameters: dose 5 mg/kg; settings: in vivo; how it was run: as §3
[9] = AUCt in ICR mouse at 30 mg/kg, po by LC-MS/MS analysis; format: ADME, organism-based; parameters: dose 30 mg/kg; settings: in vivo; how it was run: as §3
[10] = Cmax in ICR mouse at 5 mg/kg, ip by LC-MS/MS analysis; format: ADME, organism-based; parameters: route intraperitoneal, dose 5 mg/kg; settings: in vivo; how it was run: as §3
[11] = Half life in ICR mouse at 5 mg/kg, iv by LC-MS/MS analysis; format: ADME, organism-based; settings: in vivo; how it was run: as §3
[12] = AUCt in ICR mouse at 5 mg/kg, ip by LC-MS/MS analysis; format: ADME, organism-based; parameters: dose 5 mg/kg; settings: in vivo; how it was run: as §3
[13] = Half life in ICR mouse at 5 mg/kg, ip by LC-MS/MS analysis; format: ADME, organism-based; settings: in vivo; how it was run: as §3
[14] = Half life in ICR mouse at 30 mg/kg, po by LC-MS/MS analysis; format: ADME, organism-based; settings: in vivo; how it was run: as §3
[15] = Tmax in ICR mouse at 30 mg/kg, po by LC-MS/MS analysis; format: ADME, organism-based; settings: in vivo; how it was run: as §3
[16] = Cmax in ICR mouse at 30 mg/kg, po by LC-MS/MS analysis; format: ADME, organism-based; parameters: route oral, dose 30 mg/kg; settings: in vivo; how it was run: as §3

T1 sequence (P10275 whole entry, looked up): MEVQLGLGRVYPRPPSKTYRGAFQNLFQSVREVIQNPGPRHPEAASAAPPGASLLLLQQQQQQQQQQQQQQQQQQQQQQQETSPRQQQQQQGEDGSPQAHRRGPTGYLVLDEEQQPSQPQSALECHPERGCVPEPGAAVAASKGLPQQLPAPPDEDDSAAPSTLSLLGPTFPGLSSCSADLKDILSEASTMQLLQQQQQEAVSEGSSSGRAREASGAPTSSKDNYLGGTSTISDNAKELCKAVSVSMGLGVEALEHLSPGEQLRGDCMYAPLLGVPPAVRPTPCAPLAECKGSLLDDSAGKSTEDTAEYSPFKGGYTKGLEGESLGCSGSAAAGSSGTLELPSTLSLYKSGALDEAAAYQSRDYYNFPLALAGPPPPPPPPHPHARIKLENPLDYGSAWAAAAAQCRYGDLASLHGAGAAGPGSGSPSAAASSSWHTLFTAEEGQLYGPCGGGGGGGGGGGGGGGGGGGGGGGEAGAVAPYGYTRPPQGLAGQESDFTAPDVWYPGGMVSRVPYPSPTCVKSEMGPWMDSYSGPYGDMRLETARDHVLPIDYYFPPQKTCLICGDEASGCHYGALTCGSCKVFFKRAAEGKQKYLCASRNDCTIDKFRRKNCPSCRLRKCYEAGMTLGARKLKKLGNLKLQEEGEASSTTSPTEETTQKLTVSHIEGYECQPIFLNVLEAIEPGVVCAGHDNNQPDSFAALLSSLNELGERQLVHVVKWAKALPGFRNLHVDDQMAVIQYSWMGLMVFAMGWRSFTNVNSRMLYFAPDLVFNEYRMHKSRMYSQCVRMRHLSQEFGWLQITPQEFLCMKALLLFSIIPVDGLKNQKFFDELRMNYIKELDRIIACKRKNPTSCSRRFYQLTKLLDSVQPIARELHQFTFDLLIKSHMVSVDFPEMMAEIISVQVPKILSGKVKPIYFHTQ
T1 sequence (Q96SW2 whole entry, looked up): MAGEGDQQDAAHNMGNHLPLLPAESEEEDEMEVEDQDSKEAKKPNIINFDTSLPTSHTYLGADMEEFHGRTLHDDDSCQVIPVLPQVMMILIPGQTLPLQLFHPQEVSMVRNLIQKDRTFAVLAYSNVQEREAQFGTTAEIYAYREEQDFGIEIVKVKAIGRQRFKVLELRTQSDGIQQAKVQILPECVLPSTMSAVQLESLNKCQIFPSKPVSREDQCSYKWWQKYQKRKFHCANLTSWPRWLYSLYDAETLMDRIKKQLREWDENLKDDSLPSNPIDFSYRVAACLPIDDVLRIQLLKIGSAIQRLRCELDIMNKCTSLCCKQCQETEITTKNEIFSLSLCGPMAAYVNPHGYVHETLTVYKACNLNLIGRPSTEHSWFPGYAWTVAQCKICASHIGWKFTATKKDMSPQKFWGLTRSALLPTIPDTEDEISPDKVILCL

Row | SMILES | remaining at 0.5 h, 1 µM [1] [%] | Activity [2] [%] | Activity [3] [%] | Activity [6] [%] | CC50 [4] [nM] | CC50 [5] [nM] | other results
1 | O=C1CC2(CCCC2)CC(=O)N1CCCCN1CCN(c2ncccn2)CC1 [BUSPIRONE] | 0.03 |  |  |  |  |  | 
2 | CC1(C)[C@H](NC(=O)c2ccc(N3CCN(CC4CCN(C(=O)C5CCN(c6ccc7nnn(C8CCC(=O)NC8=O)c(=O)c7c6)CC5)CC4)CC3)cc2)C(C)(C)[C@H]1Oc1ccc(C#N)c(Cl)c1 (stereo partly drawn) | 74.3 | 90 | 89 | 94 | 45 | 108 | 
3 | CC1(C)[C@H](NC(=O)c2ccc(N3CCN(CCC4CCN(C(=O)CNc5ccc6nnn(C7CCC(=O)NC7=O)c(=O)c6c5)CC4)CC3)cc2)C(C)(C)[C@H]1Oc1ccc(C#N)c(Cl)c1 (stereo partly drawn) | 0.56 | 7 | 87 | 83 | 107 | 1090 | 
4 | CC1(C)[C@H](NC(=O)c2ccc(N3CCN(CCOC4CCN(c5ccc6nnn(C7CCC(=O)NC7=O)c(=O)c6c5)CC4)CC3)cc2)C(C)(C)[C@H]1Oc1ccc(C#N)c(Cl)c1 (stereo partly drawn) | 86.8 | 86 | 89 | 87 | 22 | 523 | Tmax [7]: 2 h; AUC(0-t) [8]: 14300 ng·h/mL; AUC(0-t) ([9]; ICR): 2840 ng·h/mL; Cmax [10]: 1780 ng/mL; half-life [11]: 4.68 h; AUCt [12]: 10700 ng·h/mL; t1/2 [13]: 4.51 h; half-life ([14]; ICR): 5.58 h; Tmax ([15]; ICR, read-out: Tmax): 2 h; Cmax ([16]; ICR, read-out: Cmax): 280 ng/mL
5 | CC1(C)[C@H](NC(=O)c2ccc(N3CCN(CCC4CCN(c5ccc6nnn(C7CCC(=O)NC7=O)c(=O)c6c5)CC4)CC3)cc2)C(C)(C)[C@H]1Oc1ccc(C#N)c(Cl)c1 (stereo partly drawn) | 86.7 | 51 | 94 |  | 120 | 449 | 
6 | CC1(C)[C@H](NC(=O)c2ccc(N3CCN(CCC4CCN(C(=O)C5CN(c6ccc7nnn(C8CCC(=O)NC8=O)c(=O)c7c6)C5)CC4)CC3)cc2)C(C)(C)[C@H]1Oc1ccc(C#N)c(Cl)c1 (stereo partly drawn) | 92.9 | 74 | 84 | 96 | 37 | 538 | 
7 | CC1(C)[C@H](NC(=O)c2ccc(N3CCN(CC4CCN(C(=O)CNc5ccc6nnn(C7CCC(=O)NC7=O)c(=O)c6c5)CC4)CC3)cc2)C(C)(C)[C@H]1Oc1ccc(C#N)c(Cl)c1 (stereo partly drawn) |  | 70 | 89 | 35 | 3820 | 117 | 
8 | CC1(C)[C@H](NC(=O)c2ccc(N3CCN(CC4CCN(c5cccc6nnn(C7CCC(=O)NC7=O)c(=O)c56)CC4)CC3)cc2)C(C)(C)[C@H]1Oc1ccc(C#N)c(Cl)c1 (stereo partly drawn) |  | 15 | 77 | 78 |  | 613 | 
9 | CC1(C)[C@H](NC(=O)c2ccc(N3CCN(CCOC4CCN(C(=O)CNc5ccc6nnn(C7CCC(=O)NC7=O)c(=O)c6c5)CC4)CC3)cc2)C(C)(C)[C@H]1Oc1ccc(C#N)c(Cl)c1 (stereo partly drawn) | 31.2 | 77 | 95 | 88 | 57 | 852 | 
10 | CC1(C)[C@H](NC(=O)c2ccc(N3CCN(CCC4CCN(C(=O)C5CCN(c6ccc7nnn(C8CCC(=O)NC8=O)c(=O)c7c6)CC5)CC4)CC3)cc2)C(C)(C)[C@H]1Oc1ccc(C#N)c(Cl)c1 (stereo partly drawn) | 93.7 | 77 | 93 | 99 | 52 | 316 | 
11 | CC1(C)[C@H](NC(=O)c2ccc(N3CCN(CCOC4CCN(C(=O)C5CCN(c6ccc7nnn(C8CCC(=O)NC8=O)c(=O)c7c6)CC5)CC4)CC3)cc2)C(C)(C)[C@H]1Oc1ccc(C#N)c(Cl)c1 (stereo partly drawn) | 78.4 | 72 | 92 | 98 | 80 | 847 | 
12 | CC1(C)[C@H](NC(=O)c2ccc(N3CCN(CC4CCN(C(=O)C5CN(c6ccc7nnn(C8CCC(=O)NC8=O)c(=O)c7c6)C5)CC4)CC3)cc2)C(C)(C)[C@H]1Oc1ccc(C#N)c(Cl)c1 (stereo partly drawn) | 92.8 | 96 | 96 | 83 | 38 | 89 | Tmax [7]: 2 h; AUC(0-t) [8]: 24100 ng·h/mL; AUCt [9]: 440 ng·h/mL; Cmax [10]: 5540 ng/mL; half-life [11]: 4.48 h; AUCt [12]: 24200 ng·h/mL; t1/2 [13]: 4.82 h; t1/2 ([14]; 30 mg/kg): 26.7 h; Tmax ([15]; 30 mg/kg): 0.67 h; Cmax [16]: 50 ng/mL
13 | CC1(C)[C@H](NC(=O)c2ccc(N3CCN(CCC4CCN(c5cccc6nnn(C7CCC(=O)NC7=O)c(=O)c56)CC4)CC3)cc2)C(C)(C)[C@H]1Oc1ccc(C#N)c(Cl)c1 (stereo partly drawn) |  | 0 | 31 | 90 | 1580 | > 10000 | 
14 | CC1(C)[C@H](NC(=O)c2ccc(N3CCN(CC4CCN(c5ccc6c(=O)n(C7CCC(=O)NC7=O)nnc6c5)CC4)CC3)cc2)C(C)(C)[C@H]1Oc1ccc(C#N)c(Cl)c1 (stereo partly drawn) |  | 28 | 60 | 83 |  |  | 
15 | CC1(C)[C@H](NC(=O)c2ccc(N3CCN(CC4CCN(c5ccc6nnn(C7CCC(=O)NC7=O)c(=O)c6c5)CC4)CC3)cc2)C(C)(C)[C@H]1Oc1ccc(C#N)c(Cl)c1 (stereo partly drawn) | 71.7 | 79 | 91 | 95 | 81 | 259 | 

Now from value to compound, other results behind:

Row | remaining at 0.5 h, 1 µM [1] [%] | Activity [2] [%] | Activity [3] [%] | Activity [6] [%] | SMILES | CC50 [4] [nM] | CC50 [5] [nM] | other results
16 |  | 89 | 40 | 51 | CC1(C)[C@H](NC(=O)c2ccc(N3CCN(CC4CCN(C(=O)COc5ccc6nnn(C7CCC(=O)NC7=O)c(=O)c6c5)CC4)CC3)cc2)C(C)(C)[C@H]1Oc1ccc(C#N)c(Cl)c1 (stereo partly drawn) |  | 804 | 
17 |  | 0 | 26 | 71 | CC1(C)[C@H](NC(=O)c2ccc(N3CCN(C4CC5(CCN(c6cccc7nnn(C8CCC(=O)NC8=O)c(=O)c67)CC5)C4)CC3)cc2)C(C)(C)[C@H]1Oc1ccc(C#N)c(Cl)c1 (stereo partly drawn) |  | 13400 | 
18 | 62.8 | 60 | 77 | 79 | CC1(C)[C@H](NC(=O)c2ccc(N3CCN(C4CC5(CCN(C(=O)COc6ccc7nnn(C8CCC(=O)NC8=O)c(=O)c7c6)CC5)C4)CC3)cc2)C(C)(C)[C@H]1Oc1ccc(C#N)c(Cl)c1 (stereo partly drawn) | 76 | 196 | 
19 |  | 0 | 79 | 0 | CC1(C)[C@H](NC(=O)c2ccc(N3CCN(C4CC5(CCN(C(=O)C6CN(c7ccc8nnn(C9CCC(=O)NC9=O)c(=O)c8c7)C6)CC5)C4)CC3)cc2)C(C)(C)[C@H]1Oc1ccc(C#N)c(Cl)c1 (stereo partly drawn) | 135 | 312 | 
20 |  | 15 | 95 | 81 | CC1(C)[C@H](NC(=O)c2ccc(N3CCN(C4CC5(CCN(c6ccc7nnn(C8CCC(=O)NC8=O)c(=O)c7c6)CC5)C4)CC3)cc2)C(C)(C)[C@H]1Oc1ccc(C#N)c(Cl)c1 (stereo partly drawn) | 113 | 214 | 
21 | 2.98 | 0 | 50 | 82 | CC1(C)[C@H](NC(=O)c2ccc(N3CCN(CCC4CCN(C(=O)COc5ccc6nnn(C7CCC(=O)NC7=O)c(=O)c6c5)CC4)CC3)cc2)C(C)(C)[C@H]1Oc1ccc(C#N)c(Cl)c1 (stereo partly drawn) | 46 | 3180 | 
22 | 85.5 | 61 | 77 | 39 | CC1(C)[C@H](NC(=O)c2ccc(N3CCN(C4CC5(CCN(C(=O)CNc6ccc7nnn(C8CCC(=O)NC8=O)c(=O)c7c6)CC5)C4)CC3)cc2)C(C)(C)[C@H]1Oc1ccc(C#N)c(Cl)c1 (stereo partly drawn) | 54 | 208 | 
23 |  | 86 | 98 | 94 | CC1(C)[C@H](NC(=O)c2ccc(N3CCN(CCOC4CCN(C(=O)COc5ccc6nnn(C7CCC(=O)NC7=O)c(=O)c6c5)CC4)CC3)cc2)C(C)(C)[C@H]1Oc1ccc(C#N)c(Cl)c1 (stereo partly drawn) | 141 | 1300 | 
